Laboratory results reported in ChEMBL document CHEMBL2062484, “Design of barbiturate-nitrate hybrids that inhibit MMP-9 activity and secretion” (J Med Chem, 2012).
The source made the active and inactive calls. The calls are words filed in the database; no cut-off is given here.

Key:
[1] = tested on: Caco-2; experiment: Inhibition of HGF stimulated human Caco2 cells migration through matrigel membrane at 100 nM by staining based light microscopic analysis; type: functional
How it was run: (§1)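 Matrigel-coated invasion chamber inserts, 8 μm pore membrane, 0.5 mL of 2 × 10⁵ Caco-2 cells/mL; stimulated with HGF (100 or 500 ng/mL) or PMA (10 μM) with compound (100 nM or 10 μM); 48 h invasion at 37 °C, 5% CO2. Non-invading cells swabbed off, lower-surface cells Diff-Quik stained and counted by light microscopy; normalized to stimulated control; duplicates.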

[2] = Cytotoxicity against human HT1080 cells assessed as cell viability after 24 hrs by MTT assay; type: cell-based; settings: HT-1080 cells
How it was run: (§2)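 Cells seeded (Caco-2 8 × 10³/well, HT1080 12 × 10⁴/well), grown to 70% confluence, serum-starved 1 h, then exposed to compound at 0.1−200 μM (eight levels) serum-free for 24 h. MTT 0.5 mg/mL for 3 h at 37 °C, formazan dissolved in DMSO, OD 540 nm; viability as % of untreated. CC50 from sigmoidal fits; three experiments, triplicate wells.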

[3] = biological target: 72 kDa type IV collagenase (Homo sapiens, UniProt P08253); experiment: Inhibition of p-aminophenylmercuric acetate stimulated human recombinant MMP-2 using (7-methoxycoumarin-4-yl)-acetyl-pro-Leu-Gly-Leu-(3-(2,4-dinitrophenyl)-L-2,3-diaminopropionyl)-Ala-Arg-NH2 as substrate after 45 mins by fluorogenic assay
[4] = Cytotoxicity against human Caco2 cells assessed as cell viability after 24 hrs by MTT assay; type: cell-based; settings: Caco-2 cells; how it was run: as §2
[5] = biological target: Matrix metalloproteinase-9 (Homo sapiens, UniProt P14780); experiment: Inhibition of p-aminophenylmercuric acetate stimulated human recombinant MMP-9 using (7-methoxycoumarin-4-yl)-acetyl-pro-Leu-Gly-Leu-(3-(2,4-dinitrophenyl)-L-2,3-diaminopropionyl)-Ala-Arg-NH2 as substrate after 45 mins by fluorogenic assay
[6] = tested on: Caco-2; experiment: Inhibition of IL1beta/TNFalpha-stimulated MMP-9 secretion in human Caco2 cells at 10 uM after 24 hrs by densitometric analysis; type: functional, cell-based
How it was run: (§3)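 Near-confluent (~75%) Caco-2 switched to serum-free medium, pretreated 30 min with compound (10 μM, DMSO <1%), then TNF-α and IL-1β 10 ng/mL for 24 h at 37 °C. Cleared supernatants normalized by Bradford protein, run on 2% gelatin SDS-PAGE, Triton washed, developed 48 h at 37 °C in Tris pH 7.5/CaCl2 buffer, Coomassie stained; lysis bands quantified by densitometry as % of cytokine-only control.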

[7] = Cytotoxicity against human Caco2 cells assessed as inhibition of cell viability at 100 uM after 24 hrs by MTT assay; type: cell-based; settings: Caco-2 cells, read-out: INH; how it was run: as §2
[8] = tested on: Caco-2; experiment: Induction of nitrate release in human Caco2 cells at 200 uM after 24 hrs by Griess assay; type: functional, cell-based
How it was run: (§4)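 Compounds incubated 24 h with Caco-2 monolayers at 200 or 10 μM (n = 3). Supernatant nitrite read by Griess reaction (sulfanilamide 2% plus N-1-naphthylethylenediamine) at 4 °C, 45 min shaking, A540; nitrate measured after VCl3 reduction. Quantified against sodium nitrite/nitrate standards 3−200 μM; NOx = nitrite + nitrate.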

[9] = tested on: Caco-2; experiment: Induction of apoptosis in human Caco2 cells assessed as increase in necrotic cell population at 10 uM after 24 hrs by Annexin V FITC staining based flow cytometry; settings: caco-2, 24 h
How it was run: (§5)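 Cells at 80% confluence in T25 flasks treated 24 h serum-free with compound (10 μM); vehicle-only controls. Cells washed in Hepes pH 7.4/NaCl/CaCl2 binding buffer, double-stained with Annexin V-FITC and propidium iodide 15 min at room temperature in dark, read by flow cytometry within 5 min; expressed as % of control fluorescence.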

[10] = tested on: HT-1080; experiment: Inhibition of PMA-stimulated MMP-9 secretion in human HT1080 cells at 100 uM after 24 hrs by gelatin zymography; type: functional
How it was run: (§6)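 HT1080 at ~75% confluence switched to serum-free medium, pretreated 3 h with compound (100 μM; DMSO ≤0.1%), then PMA 10 μM for 24 h at 37 °C. Cleared supernatants loaded at equal protein on 2% gelatin SDS-PAGE, Triton washed, developed 48 h at 37 °C in Tris pH 7.5/CaCl2 buffer, Coomassie stained; gelatinolytic bands quantified by densitometry relative to stimulated control.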

[11] = tested on: Caco-2; experiment: Induction of apoptosis in human Caco2 cells assessed as increase in apoptotic cell population at 10 uM after 24 hrs by Annexin V FITC staining based flow cytometry; settings: caco-2, 24 h; how it was run: as §5
[12] = tested on: HT-1080; experiment: Inhibition of PMA-stimulated MMP-2 secretion in human HT1080 cells at 100 uM after 24 hrs by gelatin zymography; type: functional, cell-based; how it was run: as §6
[13] = tested on: Caco-2; experiment: Induction of nitrite release in human Caco2 cells at 200 uM after 24 hrs by Griess assay; type: functional, cell-based; how it was run: as §4
[14] = tested on: Caco-2; experiment: Inhibition of IL1beta/TNFalpha-stimulated MMP-2 secretion in human Caco2 cells at 10 uM after 24 hrs by densitometric analysis; type: functional, cell-based; how it was run: as §3
[15] = tested on: HT-1080; experiment: Induction of apoptosis in human HT1080 cells assessed as increase in apoptotic cell population at 10 uM after 24 hrs by Annexin V FITC staining based flow cytometry; settings: ht-1080, 24 h; how it was run: as §5
[16] = tested on: HT-1080; experiment: Induction of apoptosis in human HT1080 cells assessed as increase in necrotic cell population at 10 uM after 24 hrs by Annexin V FITC staining based flow cytometry; settings: ht-1080, 24 h; how it was run: as §5
[17] = tested on: Caco-2; experiment: Inhibition of HGF-stimulated human Caco2 cells invasion at 10 uM by light microscopic analysis; type: functional; how it was run: as §1
[18] = Cytotoxicity against human HT1080 cells assessed as inhibition of cell viability at 100 uM after 24 hrs by MTT assay; type: cell-based; settings: HT-1080 cells, read-out: INH; how it was run: as §2
[19] = tested on: Caco-2; experiment: Induction of nitrate release in human Caco2 cells at 10 uM after 24 hrs by Griess assay; type: functional, cell-based; how it was run: as §4
[20] = Cytotoxicity against human Caco2 cells assessed as inhibition of cell viability at 2.5 uM after 24 hrs by MTT assay; type: cell-based; settings: Caco-2 cells, read-out: INH; how it was run: as §2
[21] = tested on: Caco-2; experiment: Induction of nitrite release in human Caco2 cells at 10 uM after 24 hrs by Griess assay; type: functional, cell-based; how it was run: as §4
[22] = tested on: Caco-2; experiment: Inhibition of PMA-stimulated human Caco2 cells migration through matrigel membrane at 10 uM after 48 hrs by light microscopic analysis; type: functional; settings: Caco-2, 48 h; how it was run: as §1

Chain of Matrix metalloproteinase-9 (P14780 whole entry): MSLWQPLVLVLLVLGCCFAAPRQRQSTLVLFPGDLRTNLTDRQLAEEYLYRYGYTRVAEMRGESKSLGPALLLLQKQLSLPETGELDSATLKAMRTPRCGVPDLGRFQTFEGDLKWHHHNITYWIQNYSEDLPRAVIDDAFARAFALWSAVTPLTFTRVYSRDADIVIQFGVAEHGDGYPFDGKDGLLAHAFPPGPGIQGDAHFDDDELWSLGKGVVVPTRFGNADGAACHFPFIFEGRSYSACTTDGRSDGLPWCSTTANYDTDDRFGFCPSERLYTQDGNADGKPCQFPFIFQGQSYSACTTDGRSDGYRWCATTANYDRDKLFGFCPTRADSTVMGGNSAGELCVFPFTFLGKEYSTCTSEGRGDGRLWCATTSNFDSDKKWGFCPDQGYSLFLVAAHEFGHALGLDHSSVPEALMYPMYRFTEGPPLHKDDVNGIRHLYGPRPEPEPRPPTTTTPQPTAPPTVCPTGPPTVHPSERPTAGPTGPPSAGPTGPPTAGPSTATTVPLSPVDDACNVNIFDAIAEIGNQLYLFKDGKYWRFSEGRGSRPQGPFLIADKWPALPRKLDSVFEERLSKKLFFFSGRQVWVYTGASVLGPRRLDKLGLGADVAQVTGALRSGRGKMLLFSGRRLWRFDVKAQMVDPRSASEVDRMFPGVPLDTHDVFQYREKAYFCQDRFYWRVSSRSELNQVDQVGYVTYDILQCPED
Chain of 72 kDa type IV collagenase (P08253 whole entry): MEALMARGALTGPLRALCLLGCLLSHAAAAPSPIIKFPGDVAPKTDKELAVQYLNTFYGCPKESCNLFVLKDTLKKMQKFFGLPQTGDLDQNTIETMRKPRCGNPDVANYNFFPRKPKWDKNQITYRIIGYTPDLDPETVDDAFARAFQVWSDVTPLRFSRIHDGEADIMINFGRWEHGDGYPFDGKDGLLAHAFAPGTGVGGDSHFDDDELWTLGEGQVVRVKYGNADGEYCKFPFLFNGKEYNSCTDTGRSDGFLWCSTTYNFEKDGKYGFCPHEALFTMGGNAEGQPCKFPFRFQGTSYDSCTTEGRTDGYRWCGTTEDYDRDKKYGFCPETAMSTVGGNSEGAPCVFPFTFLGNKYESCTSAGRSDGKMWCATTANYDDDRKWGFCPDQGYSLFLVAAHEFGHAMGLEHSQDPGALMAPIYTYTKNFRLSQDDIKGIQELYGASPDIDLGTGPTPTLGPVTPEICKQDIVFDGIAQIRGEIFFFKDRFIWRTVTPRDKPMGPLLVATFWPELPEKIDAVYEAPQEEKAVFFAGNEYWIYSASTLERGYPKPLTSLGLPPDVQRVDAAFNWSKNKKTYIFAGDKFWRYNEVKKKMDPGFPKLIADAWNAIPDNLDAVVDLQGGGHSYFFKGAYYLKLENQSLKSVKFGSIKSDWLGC

Compound	inhibition at 0.1 µM [1]	CC50 at 24 h [2]	IC50 [3]	CC50 at 24 h [4]	IC50 [5]	inhibition [6]	cytotoxicity at 24 h, 100 µM [7]	Activity [8]	Activity [9]	Activity [11]	inhibition [12]	Activity [13]	inhibition [14]	Activity [15]	Activity [16]	further results
O=C1NC(=O)C(c2ccc(Oc3ccccc3)cc2)(N2CCCC(CO)C2)C(=O)N1 (stereo not given)	55.3%	46.4 µM	0.015 µM	33.1 µM	0.0062 µM	–	–	–	–	–	–	–	–	–	–	–
CN(CCO[N+](=O)[O-])C1(c2ccc(Oc3ccccc3)cc2)C(=O)NC(=O)NC1=O	44.6%	48.5 µM	0.053 µM	> 100 µM	0.0476 µM	Active	28%	Active	Non-toxic	Non-toxic	Active	Active	inactive	Non-toxic	Non-toxic	inhibition [10]: Active; inhibition [17]: inactive
O=C1NC(=O)C(c2ccc(Oc3ccccc3)cc2)(N2CCN(CCO)CC2)C(=O)N1	46.3%	> 100 µM	–	> 100 µM	–	–	25%	–	–	–	–	–	–	–	–	cytotoxicity at 24 h, 100 µM [18]: 33%
CN(CCO)C1(c2ccc(Oc3ccccc3)cc2)C(=O)NC(=O)NC1=O	34.4%	78.5 µM	0.024 µM	76.5 µM	0.145 µM	–	–	–	–	–	–	–	–	–	–	–
O=C1NC(=O)C(c2ccc(Oc3ccccc3)cc2)(N2CCC(CCO)CC2)C(=O)N1	–	30.1 µM	0.01 µM	25.2 µM	0.012 µM	–	–	–	–	–	–	–	–	–	–	–
O=C1NC(=O)C(c2ccc(Oc3ccccc3)cc2)(N2CCC(CO[N+](=O)[O-])CC2)C(=O)N1	35.8%	11.8 µM	0.219 µM	> 12.5 µM	0.212 µM	Active	–	Active	Non-toxic	Non-toxic	Active	Active	inactive	Non-toxic	Non-toxic	inhibition at 100 µM ([10]; HT-1080, 24 h): > 80%; Activity [19]: inactive; cytotoxicity at 24 h, 2.5 µM [20]: 12%; Activity [21]: inactive; inhibition at 10 µM [22]: 64.9%
